Usually inhibition in vivo stands for the drop in the measured response relative to a control, in per cent. One may read the IC50 as the concentration that inhibits the measured activity by half. Low readings indicate greater potency, high ones weaker potency.

The text below walks through data of ChEMBL document CHEMBL1759837, “Studies on chemical modification and biology of a natural product, gambogic acid (III): determination of the essential pharmacophore for biological activity” (Eur J Med Chem, 2011).

Calls of active or inactive are those of the source. No cut-off for these calls is given here.

The subject of series [1] is Heps hepatoma (Mus musculus). Nature of the series: Antitumor activity against murine Heps hepatoma cells transplanted in Kunming mouse assessed as tumor growth inhibition at 25 mg/kg, iv administered 24 hrs after tumor implantation one dose per two day for total of four treatment measured after 24 hrs last postdose relative to control.
For series [2], the system named is HepG2. Kind of series: Induction of apoptosis in human HepG2 cells assessed as early apoptotic cells at 1 uM after 24 hrs using annexin V-propidium iodide staining by flow cytometry (reference value: 3%). It is filed as functional. (A flow cytometer gives signals particle by particle.)
Series [3] deals with HepG2. Nature of the series: Cell cycle arrest in human HepG2 cells assessed as accumulation at G2/M phase at 2 uM after 24 hrs using propidium iodide by Flow cytometry. It is filed as functional, cell-based. The method, boiled down:
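HepG2 cells synchronised by 24 h serum starvation, then treated 24 h at 1, 2 or 4 µM. Cells fixed overnight in 70% ethanol at 4 °C and stained 15 min at 37 °C in the dark with hypotonic PI solution (0.1% sodium citrate, 0.1% Triton X-100, 0.05 mg/ml PI, 0.01 mg/ml RNase). DNA content measured by flow cytometry.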

Series [4] has as its system HepG2. Kind of series: Induction of apoptosis in human HepG2 cells assessed as decrease in bcl-2 expression at 4 uM after 24 hrs by Western blot analysis. It is filed as functional, cell-based. Put shortly:
(§1)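 HepG2 cells treated 24 h at 1, 2 or 4 µM. Lysed in Tris-Cl pH 6.8 buffer containing SDS, glycerol, β-mercaptoethanol, PMSF and aprotinin; cleared at 12 000 × g, 15 min, 4 °C. Protein measured by BCA. Samples run on 15% SDS-PAGE, transferred to PVDF, probed overnight at 4 °C with primary antibodies against bcl-2, bax and pro-caspase-3, then IRDye 800 secondary 1 h at 37 °C.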
(In general: Immunoblotting shows a protein as a band on a membrane.)

Series [5] deals with HepG2. Kind of series: Induction of apoptosis in human HepG2 cells assessed as appearance of apoptotic bodies at 1 to 4 uM after 24 hrs using DAPI staining by fluorescent microscopy. It is filed as functional, cell-based. Put shortly: (§2)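 HepG2 cells seeded at 1 × 10⁵ cells/well and treated 24 h at 1, 2 or 4 µM. Living cells first viewed under inverted light microscope (×200). Cells then fixed 20 min in 4% paraformaldehyde, stained 10 min with DAPI (1 mg/ml) and examined by fluorescence microscopy (×400, 340 nm excitation) for nuclear changes and apoptotic bodies.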

The test system of series [6] is HepG2. Nature of the series: Induction of apoptosis in human HepG2 cells assessed as large proportion of cell became round in shape at 4 uM after 24 hrs […] by inverted light microscopy. It is filed as functional, cell-based. Put shortly:
as §2

Series [7] deals with HepG2. Nature of the series: Induction of apoptosis in human HepG2 cells assessed as effect on bax protein expression at 2 uM after 24 hrs by Western blot analysis. It is filed as functional, cell-based. Put shortly: as §1
The subject of series [8] is HepG2. Kind of series: Antiproliferative activity against human HepG2 cells after 24 hrs by MTT assay. It is filed as functional, cell-based. Conditions: HepG2, 24 h. The method, boiled down: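 Tetrazolium MTT viability test; cells exposed to compound 24 h, absorbance read at 570 nm. Survival ratio = A treated / A control × 100%; IC50 is the concentration giving 50% loss of viability. Eight concentrations in two-fold dilutions, triplicate wells, mean of two separate experiments. Compounds dissolved in DMSO (0.01 mol/L stock); control wells received medium only.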

The subject of a further series is BGC-823. Kind of series: Antiproliferative activity against human BGC823 cells after 24 hrs by MTT assay. It is filed as functional, cell-based. Conditions: BGC-823, 24 h. Put shortly: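 Cells grown at 37 °C in humidified 5% CO2 with benzylpenicillin and streptomycin. Compounds came from 0.01 mol/L DMSO stocks and were tested at eight two-fold dilutions in triplicate, with medium-only controls, for 24 h. MTT absorbance was read at 570 nm. Survival = A_treatment/A_control × 100. IC50 is the concentration giving 50% viability inhibition, as the mean of two separate experiments.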
On the technique in general: Formazan colour is commonly taken as a measure of viable cells.

Series [9] deals with HepG2. Nature of the series: Induction of apoptosis in human HepG2 cells assessed as late apoptotic cells at 2 uM after 24 hrs using annexin V-propidium iodide staining by flow cytometry (reference value: 3.4%). It is filed as functional.
Series [10] deals with Mus musculus. Nature of the series: Toxicity in Kunming mouse xenografted with human HepG2 cells assessed as change in body weight at 25 mg/kg, iv administered 24 hrs after tumor implantation one dose per two day for total of four treatment measured after 24 hrs last postdose (reference value: 20.20 +/- 1.14 g). Conditions: in vivo. It is filed as organism-based. Also noted: dose 25 mg/kg, route intravenous.

For series [11], the system named is Heps hepatoma (Mus musculus). Kind of series: Antitumor activity against murine Heps hepatoma cells transplanted in Kunming mouse assessed as tumor growth inhibition at 50 mg/kg, iv administered 24 hrs after tumor implantation one dose per two day for total of four treatment measured after 24 hrs last postdose relative to control.
In series [12] the test system is HepG2. Nature of the series: Induction of apoptosis in human HepG2 cells assessed as pre-necrotic cells at 1 uM after 24 hrs using annexin V-propidium iodide staining by flow cytometry (reference value: 0.5%). It is filed as functional.
Series [13] has as its system Heps hepatoma (Mus musculus). Nature of the series: Antitumor activity against murine Heps hepatoma cells transplanted in Kunming mouse assessed as tumor growth inhibition at 12.5 mg/kg, iv administered 24 hrs after tumor implantation one dose per two day for total of four treatment measured after 24 hrs last postdose relative to control.
The subject of series [14] is HepG2. Kind of series: Induction of apoptosis in human HepG2 cells assessed as decrease in pro-caspase-3 expression at 4 uM after 24 hrs by Western blot analysis. It is filed as functional, cell-based. Put shortly: as §1
Series [15] deals with Mus musculus. Nature of the series: Toxicity in Kunming mouse xenografted with human HepG2 cells assessed as change in body weight at 50 mg/kg, iv administered 24 hrs after tumor implantation one dose per two day for total of four treatment measured after 24 hrs last postdose (reference value: 19.10 +/- 1.29 g). The settings on record: in vivo.
In series [16] the test system is HepG2. Kind of series: Induction of apoptosis in human HepG2 cells assessed as activation of caspase 3 at 1 to 4 uM after 24 hrs by colorimetric assay relative to control. It is filed as functional. Put shortly:
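Kit colorimetric caspase-3 test. HepG2 cells treated at 1, 2 or 4 µM for 24 h at 37 °C, then lysed on ice 20 min and centrifuged. Supernatant containing 200 µg total protein incubated with Ac-DEVD-pNA 4 h at 37 °C; absorbance read at 405 nm. Fold activity = OD treated / OD control; mean ± SD, t-test.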

Series [17] concerns HepG2. Nature of the series: Induction of apoptosis in human HepG2 cells assessed as decrease in pro-caspase-3 expression at 1 uM after 24 hrs by Western blot analysis. It is filed as functional, cell-based. The method, boiled down: as §1
The test system of series [18] is HepG2. Nature of the series: Induction of apoptosis in human HepG2 cells assessed as viable cells at 2 uM after 24 hrs using annexin V-propidium iodide staining by flow cytometry (reference value: 93.2%). It is filed as functional. The settings on record: HepG2, 24 h, read-out: Activity.
Series [19] has as its system HepG2. Kind of series: Induction of apoptosis in human HepG2 cells assessed as nuclear condensation at 1 to 4 uM after 24 hrs using DAPI staining by fluorescent microscopy. It is filed as functional, cell-based. Put shortly:
as §2

The subject of series [20] is HepG2. Kind of series: Induction of apoptosis in human HepG2 cells assessed as appearance of necrosis at 4 uM after 24 hrs by light microscopy. It is filed as functional, cell-based. Put shortly: as §2
The subject of series [21] is HepG2. Nature of the series: Induction of apoptosis in human HepG2 cells assessed as early apoptotic cells at 4 uM after 24 hrs using annexin V-propidium iodide staining by flow cytometry (reference value: 3%). It is filed as functional.
In series [22] the test system is HepG2. Kind of series: Induction of apoptosis in human HepG2 cells assessed as decrease in bcl-2 expression at 1 uM after 24 hrs by Western blot analysis. It is filed as functional, cell-based. The method, boiled down:
as §1

In series [23] the test system is HepG2. Kind of series: Induction of apoptosis in human HepG2 cells assessed as effect on bax protein expression at 4 uM after 24 hrs by Western blot analysis. It is filed as functional, cell-based. The method, boiled down: as §1

As to `CC(C)=CCC12OC(C)(C)C3CC(C=C4C(=O)c5c(O)cccc5OC431)C2=O` (centres undefined), the inhibition in vivo at 25 mg/kg in series [1] came out at 32.3%. For the same compound, the Activity in the series with HepG2 [2] amounted to 8.1%; in the series on HepG2 [9], 8.1%; in the series on Mus musculus [10], 29.4 g; in the series with HepG2 [12], 0.8%; in the series with Mus musculus [15] it was 24.7 g; in the series on HepG2 [21], 23.3%. In addition, the result with HepG2 [3], with HepG2 [4], with HepG2 [5], in the series with HepG2 [6], in the series with HepG2 [14] and in the series with HepG2 [17] was Active. For the same compound, the outcome in the series with HepG2 [19], in the series on HepG2 [20] and in the series on HepG2 [22] was Active. The result with HepG2 [7] and in the series on HepG2 [23] was inactive. Besides, the IC50 in the series with HepG2 [8] was 2370 nM; in the series with BGC-823, 3590 nM. Besides, the inhibition in vivo at 50 mg/kg in [11] was 49.2%. In addition, in [13], the inhibition in vivo at 12.5 mg/kg came to 14.9%. Moreover, in the series with HepG2 [16], the “fold change (FC)” value was 3. Besides, the viability at 2 µM in the series with HepG2 [18] amounted to 71.9%.
